In ChEMBL document CHEMBL1132233, “6-Anilinouracil-based inhibitors of Bacillus subtilis DNA polymerase III: antipolymerase and antimicrobial structure-activity relationships based on substitution at uracil N3” (J Med Chem, 1999):
Values after ≈ are worked out from the molar mass of the structure shown.

Assays:
[1] = Compound was tested for inhibitory activity against DNA pol III of Bacillus subtilis
Method in brief: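 Homogeneous recombinant B. subtilis DNA pol III was assayed on activated calf thymus DNA. Apparent Ki was determined with a truncated assay lacking the competitor dGTP. Values are the average of three independent experiments.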

Bacillus subtilis = experiment: Minimum inhibitory concentration against Bacillus subtilis; assay type: functional
Method in brief: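 Test organism was penicillin-sensitive B. subtilis strain BD54. A log-phase culture was diluted to 10^4 cells/mL in Luria broth. Inhibitors in DMSO were added at 0–100 µM, with final DMSO at 1%. Cultures were incubated 24 h at 37 °C and growth was scored by eye. MIC is the lowest concentration with no apparent growth, averaged over three independent experiments.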

[2] = target: DNA polymerase III (Bacillus subtilis); experiment: Compound was tested for inhibitory activity against DNA polymerase III of Bacillus subtilis

Row | Ki [1] | MIC (Bacillus subtilis) | Ki [2] | SMILES
1 | 380 nM | 3 µM (≈ 0.85 µg/mL) | – | C=CCn1c(=O)cc(Nc2ccc3c(c2)CCC3)[nH]c1=O
2 | 1340 nM | 5 µM (≈ 1.29 µg/mL) | – | Cn1c(=O)cc(Nc2ccc3c(c2)CCC3)[nH]c1=O
3 | – | 3 µM (≈ 0.898 µg/mL) | 90 nM | CCCCn1c(=O)cc(Nc2ccc3c(c2)CCC3)[nH]c1=O
4 | 1000 nM | 1.5 µM (≈ 0.476 µg/mL) | – | CCc1cc(Nc2cc(=O)n(CCCOC)c(=O)[nH]2)ccc1C
5 | 590 nM | 3 µM (≈ 0.868 µg/mL) | – | CCc1cc(Nc2cc(=O)n(CCO)c(=O)[nH]2)ccc1C
6 | 580 nM | 3 µM (≈ 0.91 µg/mL) | – | CCc1cc(Nc2cc(=O)n(CCOC)c(=O)[nH]2)ccc1C
7 | – | 1.5 µM (≈ 0.41 µg/mL) | 120 nM | CCc1cc(Nc2cc(=O)n(CC)c(=O)[nH]2)ccc1C
8 | 1200 nM | 30 µM (≈ 7.3 µg/mL) | – | Oc1cc(Nc2ccc3c(c2)CCC3)nc(O)n1
9 | 210 nM | 1.5 µM (≈ 0.428 µg/mL) | – | C=CCn1c(=O)cc(Nc2ccc(C)c(CC)c2)[nH]c1=O
10 | 730 nM | 3 µM (≈ 0.91 µg/mL) | – | CCc1cc(Nc2cc(=O)n(CCCO)c(=O)[nH]2)ccc1C
11 | 240 nM | > 100 µM | – | CCCCCCn1c(=O)cc(Nc2ccc3c(c2)CCC3)[nH]c1=O
12 | 310 nM | 3 µM (≈ 0.814 µg/mL) | – | CCn1c(=O)cc(Nc2ccc3c(c2)CCC3)[nH]c1=O
13 | – | 11 µM (≈ 3.14 µg/mL) | 310 nM | CCCn1c(=O)cc(Nc2ccc3c(c2)CCC3)[nH]c1=O
14 | 1000 nM | 30 µM (≈ 7.36 µg/mL) | – | CCc1cc(Nc2cc(O)nc(O)n2)ccc1C
